ChEMBL document CHEMBL4325899, “Synthesis and photocytotoxic activity of [1,2,3]triazolo[4,5-h][1,6]naphthyridines and [1,3]oxazolo[5,4-h][1,6]naphthyridines” (Eur J Med Chem, 2019)
Activity calls are given as the source filed them. The calls are words filed in the database; no cut-off is given here.

How the values were obtained:
HT-29 [1] = test: Phototoxicity against human HT-29 cells preincubated for 5 mins followed by compound washout and subsequent UV irradiation at 1.5 J/cm2 for 5 mins measured after 72 hrs by MTT assay; type: functional, cell-based; conditions: HT-29, light or radiation study
Procedure, shortened: (§1)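 Compounds were diluted in DMSO (0.5% final), applied in triplicate for 5 min, then washed out with PBS. After medium removal, cells were irradiated on ice for 5 min at 365 nm (1.5 J/cm²) and then kept 72 h at 37 °C. Viability was read by MTT at 540 nm and expressed relative to 0.5% DMSO controls given the same treatment. EC50 is the concentration killing 50%, as the mean ± SD of at least three experiments.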

MCF7 [2] = test: Phototoxicity against human MCF7 cells preincubated for 5 mins followed by compound washout and subsequent UV irradiation at 1.5 J/cm2 for 5 mins measured after 72 hrs by MTT assay; type: functional, cell-based; conditions: MCF7, light or radiation study; procedure, shortened: as §1
MCF7 [3] = test: Induction of apoptosis in human MCF7 cells assessed as apoptotic cells at EC50 after 4 hrs in presence of photoirradiation by Annexin V-FITC/propidium iodide staining-based flow cytometric analysis relative to control; type: functional
MCF7 [4] = test: Cell cycle arrest in human MCF7 cells assessed as accumulation of cells at G2/M phase at EC50 after 24 hrs under UV-irradiation by propidium iodide staining-based flow cytometric analysis (reference value: 26.3%); type: functional
MCF-10A = test: Phototoxicity against human MCF10A cells preincubated for 5 mins followed by compound washout and subsequent UV irradiation at 1.5 J/cm2 for 5 mins measured after 72 hrs by MTT assay; type: cell-based; conditions: light or radiation study; procedure, shortened: as §1
MCF7 [5] = test: Induction of apoptosis in human MCF7 cells assessed as viable cells at EC50 after 4 hrs in presence of photoirradiation by Annexin V-FITC/propidium iodide staining-based flow cytometric analysis (reference value: 95%); type: functional
MCF7 [6] = test: Cell cycle arrest in human MCF7 cells assessed as accumulation of cells at G0/G1 phase at EC50 after 24 hrs under UV-irradiation by propidium iodide staining-based flow cytometric analysis (reference value: 44.2%); type: functional
MCF7 [7] = test: Induction of lysosomal activation in human MCF7 cells at 2 uM after 2 hrs in presence of UV irradiation by Lysotracker Green DND 26 staining-based confocal microscopic analysis; type: functional, cell-based
Procedure, shortened: (§2)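 MCF7 cells (4x10⁵) on glass slides were loaded with LysoTracker Green DND-26 (175 nM) for 45 min in phenol-red-free, serum-free medium, before 2 µM compound with or without UV activation. Cells were fixed in 2% PFA 20 min or 2 h after UV and imaged confocally (ex 488 nm, em 500–530 nm). Controls were untreated cells with and without irradiation, and cells given PMA (400 nM).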

MCF7 [8] = test: Induction of mitochondrial dysfunction in human MCF7 cells at 2 uM after 2 hrs in presence of UV irradiation by Mitotracker Orange CMTM-ROS staining-based confocal microscopic analysis; type: functional, cell-based
Procedure, shortened: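 MCF7 cells (4x10⁵) were plated on glass slides for 24 h. They were then loaded with MitoTracker Orange CMTM-ROS (150 nM) for 45 min in phenol-red-free, serum-free medium, before 2 µM compound and UV photoactivation. Cells were fixed in 2% PFA 20 min or 2 h after UV and imaged confocally (ex 543 nm, em 560–620 nm). PMA (400 nM) served as ROS-inducer control.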

MCF7 [9] = test: Cell cycle arrest in human MCF7 cells assessed as accumulation of cells at S phase at EC50 after 24 hrs under UV-irradiation by propidium iodide staining-based flow cytometric analysis (reference value: 24.7%); type: functional
[10] = Solubility of the compound in DMSO; type: physicochemical
MCF7 [11] = test: Induction of lysosomal activation in human MCF7 cells at 2 uM after 2 hrs in absence of UV irradiation by Lysotracker Green DND 26 staining-based confocal microscopic analysis; type: cell-based; conditions: mcf7, 2 h; procedure, shortened: as §2
MCF7 [12] = test: Induction of apoptosis in human MCF7 cells assessed as necrotic cells at EC50 after 4 hrs in presence of photoirradiation by Annexin V-FITC/propidium iodide staining-based flow cytometric analysis relative to control; type: functional
[13] = Dark toxicity against human HT-29 cells preincubated for 5 mins followed by compound washout and measured after 72 hrs by MTT assay; type: cell-based
Procedure, shortened: (§3)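 Cells were plated and allowed to attach overnight. Compounds were diluted in DMSO (0.5% final), with each concentration in triplicate, and applied for 5 min. Cells were then washed in PBS and given fresh medium. Without irradiation, cells were held 72 h at up to 50 μM. MTT (5 mg/mL stock) was added for 4 h, crystals were dissolved in SDS/HCl overnight, and absorbance was read at 540 nm. CC50 is the concentration killing 50% of cells, taken as the mean of at least three experiments.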

[14] = Dark toxicity against human MCF7 cells preincubated for 5 mins followed by compound washout and measured after 72 hrs by MTT assay; type: cell-based; procedure, shortened: as §3
[15] = Dark toxicity against human A375 cells preincubated for 5 mins followed by compound washout and measured after 72 hrs by MTT assay; type: cell-based, A-375; procedure, shortened: as §3
MCF7 [16] = test: Induction of ROS generation in human MCF7 cells at 2 uM preincubated for 30 mins followed by irradiation at 1.5 J/cm2 for 2 hrs by H2DCFDA probe-based fluorescence assay; type: functional, cell-based
Procedure, shortened: (§4)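 MCF7 cells (3x10⁴) were plated 24 h ahead to reach 80–90% confluence. Compounds were applied for 30 min in phenol-red-free, serum-free medium, and H2DCFDA (10 µM) was added 15 min before irradiation (1.5 J/cm², ~365 nm) or no irradiation. DCF fluorescence (485/535 nm) was read 2 h after light and expressed relative to untreated controls (100%). PMA (400 nM) served as positive control; three independent experiments.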

MCF7 [17] = test: Cell cycle arrest in human MCF7 cells assessed as accumulation of cells at subG1 phase at EC50 after 24 hrs under UV-irradiation by propidium iodide staining-based flow cytometric analysis (reference value: 4.8%); type: functional
MCF7 [18] = test: Induction of ROS generation in human MCF7 cells at 0.5 to 2 uM measured after 30 mins under dark condition by H2DCFDA probe-based fluorescence assay; type: cell-based; conditions: mcf7, 0.5 h; procedure, shortened: as §4
[19] = Photogeneration of oxygen in aqueous acetonitrile/water solution at 2.3 x 10^-5M measured after 1 hr under 150W irradiation by ADPA probe based spectra analysis
[20] = Dark toxicity against human MCF10A cells preincubated for 5 mins followed by compound washout and measured after 72 hrs by MTT assay; type: cell-based, MCF-10A; procedure, shortened: as §3
A-375 [21] = test: Phototoxicity against human A375 cells preincubated for 5 mins followed by compound washout and subsequent UV irradiation at 1.5 J/cm2 for 5 mins measured after 72 hrs by MTT assay; type: functional, cell-based; conditions: A-375, light or radiation study; procedure, shortened: as §1
MCF7 [22] = test: Induction of ROS generation in human MCF7 cells at 2 uM measured after 30 mins under dark condition by H2DCFDA probe-based fluorescence assay; type: cell-based; conditions: mcf7, 0.5 h; procedure, shortened: as §4
MCF7 [23] = test: Induction of lysosomal activation in human MCF7 cells at 400 nM after 6 hrs under UV-irradiation by Lysotracker Green DND 26 staining-based confocal microscopic analysis; type: functional, cell-based
Procedure, shortened: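 MCF7 cells (4x10^5) on glass slides for 24 h. Medium replaced with phenol red- and serum-free medium containing LysoTracker Green DND-26 (175 nM) for 45 min. Compound then added and cells irradiated at 365 nm (1.5 J/cm2). Cells then PBS-washed, fixed in 2% PFA and mounted. Acidic compartments imaged by confocal microscopy (ex 488, em 500–530 nm) against non-irradiated and untreated controls.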

MCF7 [24] = test: Induction of mitochondrial dysfunction in human MCF7 cells assessed as mitochondria fusion at 400 nM after 6 hrs in presence of UV irradiation by Mitotracker Orange CMTM-ROS staining-based confocal microscopic analysis; type: functional, cell-based
Procedure, shortened: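 MCF7 cells (4x10^5) on glass slides for 24 h. Live-labelled with MitoTracker Orange CMTM-ROS (150 nM) for 45 min in phenol red- and serum-free medium. Compound then added and cells irradiated at 365 nm (1.5 J/cm2). Fixed in 2% PFA and nuclei counterstained. Mitochondrial network morphology imaged by confocal microscopy (ex 543, em 560–620 nm) 6 h post-treatment, with untreated, irradiated and non-irradiated controls.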

MCF7 [25] = test: Induction of ROS generation in human MCF7 cells at 0.4 uM preincubated for 30 mins followed by irradiation at 1.5 J/cm2 for 2 hrs by H2DCFDA probe-based fluorescence assay (reference value: 100%); type: functional
Procedure, shortened: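 MCF7 cells (3x10^4/well) seeded 24 h ahead to 80–90% confluence. Compound given for 30 min in phenol red- and serum-free medium. H2DCFDA (10 µM) added 15 min before irradiation at ~365 nm, 1.5 J/cm2. Fluorescence read 2 h after light (ex 485, em 535 nm) as % of untreated irradiated controls. Non-irradiated plates run alongside; three independent experiments.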

[26] = tested on: Human immunodeficiency virus 1; test: Antiviral activity against HIV1 3B infected in human MT4 cells assessed as decrease in viral replication by p24 ELISA; type: functional; conditions: Human immunodeficiency virus 1, 3B, read-out: CIC95
[27] = Selectivity index, ratio of EC50 for human MCF10A cells under UV irradiation at 1.5 J/cm2 to EC50 for human HT-29 cells under UV irradiation at 1.5 J/cm2; type: toxicity; conditions: MCF10A cells versus HT-29 cells, read-out: Ratio EC50
Procedure, shortened: (§5)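 SI is the EC50 under irradiation in non-tumor MCF10A cells divided by the EC50 under irradiation in the tumor line. Both were MTT read-outs 72 h after 1.5 J/cm² at 365 nm.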

[28] = Phototoxicity index, ratio of CC50 for human MCF10A cells to EC50 for human MCF10A cells under UV irradiation at 1.5 J/cm2; type: cell-based, MCF-10A; conditions: read-out: Ratio CC50/EC50
A-375 [29] = test: Phototoxicity index, ratio of CC50 for human A375 cells to EC50 for human A375 cells under UV irradiation at 1.5 J/cm2
HT-29 [30] = test: Phototoxicity index, ratio of CC50 for human HT-29 cells to EC50 for human HT-29 cells under UV irradiation at 1.5 J/cm2
MCF7 [31] = test: Phototoxicity index, ratio of CC50 for human MCF7 cells to EC50 for human MCF7 cells under UV irradiation at 1.5 J/cm2
[32] = Selectivity index, ratio of EC50 for human MCF10A cells under UV irradiation at 1.5 J/cm2 to EC50 for human A375 cells under UV irradiation at 1.5 J/cm2; type: toxicity; conditions: MCF10A cells versus A375 cells, read-out: Ratio EC50; procedure, shortened: as §5
[33] = Selectivity index, ratio of EC50 for human MCF10A cells under UV irradiation at 1.5 J/cm2 to EC50 for human MCF7 cells under UV irradiation at 1.5 J/cm2; type: toxicity; conditions: MCF10A cells versus MCF7 cells, read-out: Ratio EC50; procedure, shortened: as §5

## COc1ccc(-n2nnc3c4nc(C)ccc4c(C)nc32)cc1
HT-29 [1]
  EC50: > 50 µM
MCF7 [2]
  EC50: > 50 µM
MCF7 [3]
  Activity: 4%
MCF7 [4]
  Activity: 26.6%
MCF-10A
  EC50: > 50 µM
MCF7 [5]
  Activity: 90%
MCF7 [6]
  Activity: 43.2%
MCF7 [7]
  Activity: inactive
MCF7 [8]
  Activity: inactive
MCF7 [9]
  Activity: 25.7%
[10]
  solubility: Soluble
MCF7 [11]
  Activity: Non-Toxic
MCF7 [12]
  Activity: 7%
[13]
  CC50 at 72 h: > 50 µM
[14]
  CC50 at 72 h: > 50 µM
[15]
  CC50 at 72 h: > 50 µM
MCF7 [16]
  Activity: inactive
MCF7 [17]
  Activity: 4.5%
MCF7 [18]
  Activity: Non-Toxic
[19]
  Activity: Active
[20]
  CC50 at 72 h: > 50 µM
A-375 [21]
  EC50: > 50 µM
MCF7 [22]
  Activity: Non-Toxic

## CCCCCCCCCCCCCC(=O)O[C@@H]1[C@@H](C)[C@@]2(O)[C@@H](C=C(CO)C[C@]3(O)C(=O)C(C)=C[C@@H]23)[C@@H]2C(C)(C)[C@]12OC(C)=O [PHORBOL MYRISTATE ACETATE]
MCF7 [23]
  Activity: Active
MCF7 [24]
  Activity: Active
MCF7 [25]
  Activity: 120%

## O=C(c1cc(Cc2ccccc2)cc(CN2CCCS2(=O)=O)c1)c1ncc2cccnc2c1O
[26]
  IC95: 0.39 µM

## COc1ccccc1-c1ccc2c(C)nc3oc(-c4ccccc4)nc3c2n1
HT-29 [1]
  EC50: 0.197 µM
MCF7 [2]
  EC50: 1.32 µM
MCF-10A
  EC50: 1.17 µM
[27]
  selectivity ratio: 6
[10]
  solubility: Soluble
[28]
  selectivity ratio: > 43
[13]
  CC50 at 72 h: > 50 µM
[14]
  CC50 at 72 h: > 50 µM
[15]
  CC50 at 72 h: > 50 µM
A-375 [29]
  Ratio CC50/EC50: >79
HT-29 [30]
  Ratio CC50/EC50: >254
[20]
  CC50 at 72 h: > 50 µM
MCF7 [31]
  Ratio CC50/EC50: >38
[32]
  selectivity ratio: 2
A-375 [21]
  EC50: 0.633 µM
[33]
  selectivity ratio: 0.884
